In data set [1] the target is Cannabinoid receptor 1 (Homo sapiens, UniProt P21554). Put plainly: Displacement of [3H]CP-55940 from human CB1 receptor expressed in HEK293 cells. It counts as cell-based. A general note: Loss of bound radioactivity is the signal in a displacement assay; it reports binding, not function.
The target in data set [2] is T1, Cannabinoid receptor 2 (Homo sapiens, UniProt P34972). The experiment in a line: Displacement of [3H]CP-55940 human CB2 receptor expressed in CHOK1 cells. In kind it is cell-based, CHO-K1. The gist of the method: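 Human CB2 expressed in CHO cells. Values are the mean ± SEM of at least three determinations, derived by logistic curve fitting.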
T1 sequence (P34972 whole entry): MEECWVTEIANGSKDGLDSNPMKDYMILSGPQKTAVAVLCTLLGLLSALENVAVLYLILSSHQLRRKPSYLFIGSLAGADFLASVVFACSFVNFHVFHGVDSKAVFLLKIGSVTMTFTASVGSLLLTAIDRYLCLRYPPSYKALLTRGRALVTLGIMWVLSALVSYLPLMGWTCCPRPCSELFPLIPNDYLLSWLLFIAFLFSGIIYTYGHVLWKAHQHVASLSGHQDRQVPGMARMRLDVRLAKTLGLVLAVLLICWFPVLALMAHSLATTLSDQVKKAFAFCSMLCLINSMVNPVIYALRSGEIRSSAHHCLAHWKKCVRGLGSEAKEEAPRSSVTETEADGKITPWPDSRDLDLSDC
Data set [3] addresses T1, Cannabinoid receptor 2. Put plainly: Agonist activity at human CB2 receptor expressed in CHOK1 cells assessed as reversal of forskolin-evoked cAMP accumulation relative to CP-55940. In kind it is functional, cell-based. To be noted: CHO-K1. The gist of the method:
(§1)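 CHO cells expressing human CB2 were stimulated with forskolin, and agonist reversal of cyclic AMP accumulation was measured. Potency is given as mean ± SEM of 3–13 independent measurements. Emax is the maximal reversal, expressed as a percentage of the value obtained with a reference agonist.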
Background: Cyclic AMP is a second messenger, typically raised through Gs and lowered through Gi signalling.

For data set [4], the species on record is Rattus norvegicus. The experiment in a line: Antihyperalgesic activity in rat assessed as reversal of hyperalgesia. In kind it is functional. Summed up:
(§2)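 Rat model of neuropathic mechanical hyperalgesia with oral dosing. Read-out was paw withdrawal threshold of the ipsilateral paw, followed from 1 h after dosing, with 12 animals per group, as mean ± SEM. Groups were compared with vehicle by ANOVA and Tukey's HSD.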

The nature of data set [5]: Volume of distribution at steady state in Wistar rat at 1 mg/kg, iv. It counts as ADME, organism-based. Also noted: dose 1 mg/kg, route intravenous. To be noted: in vivo, read-out: Vdss. Summed up: (§3)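 Wistar rats dosed once iv at 1 mg/kg or orally at 3.4 mg/kg. Plasma parameters (half-life, steady-state volume of distribution, total clearance, AUC0-∞, Tmax, Cmax) were derived from the concentration–time profiles. Absolute oral bioavailability was calculated from the po and iv AUC0-∞.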

Data set [6] is described as follows: Bioavailability in Wistar rat at 3.4 mg/kg, po. In kind it is ADME, organism-based. To be noted: in vivo. The gist of the method: as §3
A short description of data set [7]: AUC (0 to infinity) in Wistar rat at 3.4 mg/kg, po. In kind it is ADME, organism-based. Details: time infinity, dose 3.4 mg/kg, route oral. The settings on record: plasma. The gist of the method:
as §3

Data set [8] in a line: Total clearance in Wistar rat at 1 mg/kg, iv. The settings on record: in vivo. Details: dose 1 mg/kg, route intravenous. It counts as ADME, organism-based. The gist of the method:
as §3

The subject of data set [9] is Liver microsomes. The experiment in a line: Intrinsic clearance in rat liver microsomes. In kind it is ADME, Microsome. For orientation: Microsomes from liver hold many membrane-bound enzymes, among them those of drug oxidation.
Data set [10] can be described thus: Partition coefficient, log P of the compound. To be noted: octanol/water. It counts as physicochemical.
In the next data set the target is Cytochrome P450 2E1 (Homo sapiens, UniProt P05181). Put plainly: Inhibition of CYP2E1 in human liver microsomes. In kind it is ADME, Microsome.
Sequence of Cytochrome P450 2E1 (P05181 whole entry): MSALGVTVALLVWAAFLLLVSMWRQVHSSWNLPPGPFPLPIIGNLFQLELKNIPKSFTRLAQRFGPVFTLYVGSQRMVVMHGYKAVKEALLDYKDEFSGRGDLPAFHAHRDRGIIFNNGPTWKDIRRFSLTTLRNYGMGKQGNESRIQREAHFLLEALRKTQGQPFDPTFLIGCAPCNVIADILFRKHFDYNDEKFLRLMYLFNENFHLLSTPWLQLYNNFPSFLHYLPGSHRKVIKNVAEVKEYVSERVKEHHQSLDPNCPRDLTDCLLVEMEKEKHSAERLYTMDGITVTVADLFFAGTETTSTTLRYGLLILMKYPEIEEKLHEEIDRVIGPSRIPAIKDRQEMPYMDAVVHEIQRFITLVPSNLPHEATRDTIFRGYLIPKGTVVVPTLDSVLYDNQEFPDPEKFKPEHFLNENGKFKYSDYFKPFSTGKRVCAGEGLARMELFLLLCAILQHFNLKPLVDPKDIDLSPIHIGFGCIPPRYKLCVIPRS
A short description of data set [11]: Tmax in Wistar rat at 3.4 mg/kg, po. It counts as ADME, organism-based. Details: dose 3.4 mg/kg, route oral. The settings on record: in vivo. The gist of the method: as §3
For a further data set, the system named is Brain. The experiment in a line: Drug level in brain in Wistar rat after 4 hrs. The settings on record: in vivo. In kind it is ADME, tissue-based. The gist of the method:
(§4)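 Single oral dose of 3 mg/kg in Wistar rats. Plasma and brain concentrations were followed over time after dosing.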

Data set [12] is described as follows: Plasma protein binding. In kind it is ADME, cell-free. To be noted: human, read-out: PPB.
For a further data set, the target named is Cytochrome P450 2C9 (Homo sapiens, UniProt P11712). Put plainly: Inhibition of CYP2C9 in human liver microsomes. In kind it is ADME, Microsome.
Sequence of Cytochrome P450 2C9 (P11712 whole entry): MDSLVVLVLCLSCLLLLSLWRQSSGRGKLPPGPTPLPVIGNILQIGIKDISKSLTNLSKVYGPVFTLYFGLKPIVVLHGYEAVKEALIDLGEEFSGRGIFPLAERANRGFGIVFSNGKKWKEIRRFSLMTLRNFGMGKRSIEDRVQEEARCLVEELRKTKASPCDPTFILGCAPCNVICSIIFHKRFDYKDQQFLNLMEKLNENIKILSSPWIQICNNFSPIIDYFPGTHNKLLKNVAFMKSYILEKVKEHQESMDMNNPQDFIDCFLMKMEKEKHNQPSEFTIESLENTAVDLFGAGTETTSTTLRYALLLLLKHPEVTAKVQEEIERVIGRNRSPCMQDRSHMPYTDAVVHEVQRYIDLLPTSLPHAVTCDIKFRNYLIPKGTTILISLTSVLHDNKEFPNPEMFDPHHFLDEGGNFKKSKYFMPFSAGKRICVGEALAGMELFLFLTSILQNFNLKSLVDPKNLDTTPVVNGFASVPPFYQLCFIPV
Data set [13] can be described thus: Cmax in Wistar rat at 3 mg/kg, po after 1 hr. Details: dose 3 mg/kg, route oral. The settings on record: in vivo. It counts as ADME, organism-based. Summed up: as §4
Data set [14] deals with Cannabinoid receptor 1 (Rattus norvegicus, UniProt P20272). Put plainly: Inhibition of rat CB1 receptor.
Sequence of Cannabinoid receptor 1 (Rattus norvegicus, UniProt P20272) (P20272 whole entry): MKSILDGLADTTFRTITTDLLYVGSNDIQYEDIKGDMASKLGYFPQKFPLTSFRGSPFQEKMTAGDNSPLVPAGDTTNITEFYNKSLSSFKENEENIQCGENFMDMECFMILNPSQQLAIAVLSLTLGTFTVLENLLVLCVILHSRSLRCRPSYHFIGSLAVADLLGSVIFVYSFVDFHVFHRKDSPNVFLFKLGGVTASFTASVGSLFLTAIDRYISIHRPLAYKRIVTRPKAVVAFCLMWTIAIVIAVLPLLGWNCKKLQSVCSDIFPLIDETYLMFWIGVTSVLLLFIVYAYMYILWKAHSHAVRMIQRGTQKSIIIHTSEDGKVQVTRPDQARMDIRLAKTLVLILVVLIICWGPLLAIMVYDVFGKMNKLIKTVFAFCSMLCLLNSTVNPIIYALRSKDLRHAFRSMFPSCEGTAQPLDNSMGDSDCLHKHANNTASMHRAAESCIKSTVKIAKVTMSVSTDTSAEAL
The target in another data set is Cytochrome P450 2C19 (Homo sapiens, UniProt P33261). The experiment in a line: Inhibition of CYP2C19 in human liver microsomes. In kind it is ADME, Microsome.
Sequence of Cytochrome P450 2C19 (P33261 whole entry): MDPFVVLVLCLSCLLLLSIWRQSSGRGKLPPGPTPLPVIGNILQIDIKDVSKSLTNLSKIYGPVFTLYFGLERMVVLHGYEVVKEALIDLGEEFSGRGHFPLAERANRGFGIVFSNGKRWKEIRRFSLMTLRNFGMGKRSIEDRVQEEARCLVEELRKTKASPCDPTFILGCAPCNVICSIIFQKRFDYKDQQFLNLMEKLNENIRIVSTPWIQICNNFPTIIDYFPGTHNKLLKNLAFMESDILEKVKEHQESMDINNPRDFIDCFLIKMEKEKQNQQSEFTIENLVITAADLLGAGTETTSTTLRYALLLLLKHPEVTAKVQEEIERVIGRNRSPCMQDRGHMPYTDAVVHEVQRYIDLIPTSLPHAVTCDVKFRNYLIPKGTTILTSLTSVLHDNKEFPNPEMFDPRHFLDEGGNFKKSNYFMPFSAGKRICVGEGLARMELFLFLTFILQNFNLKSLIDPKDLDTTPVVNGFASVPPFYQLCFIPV
Data set [15] is described as follows: Cmax in Wistar rat at 3.4 mg/kg, po. Also noted: dose 3.4 mg/kg, route oral. In kind it is ADME, organism-based. The settings on record: in vivo. The gist of the method: as §3
For another data set, the target named is T2, Cytochrome P450 1A2 (Homo sapiens, UniProt P05177).
T2 sequence (P05177 whole entry): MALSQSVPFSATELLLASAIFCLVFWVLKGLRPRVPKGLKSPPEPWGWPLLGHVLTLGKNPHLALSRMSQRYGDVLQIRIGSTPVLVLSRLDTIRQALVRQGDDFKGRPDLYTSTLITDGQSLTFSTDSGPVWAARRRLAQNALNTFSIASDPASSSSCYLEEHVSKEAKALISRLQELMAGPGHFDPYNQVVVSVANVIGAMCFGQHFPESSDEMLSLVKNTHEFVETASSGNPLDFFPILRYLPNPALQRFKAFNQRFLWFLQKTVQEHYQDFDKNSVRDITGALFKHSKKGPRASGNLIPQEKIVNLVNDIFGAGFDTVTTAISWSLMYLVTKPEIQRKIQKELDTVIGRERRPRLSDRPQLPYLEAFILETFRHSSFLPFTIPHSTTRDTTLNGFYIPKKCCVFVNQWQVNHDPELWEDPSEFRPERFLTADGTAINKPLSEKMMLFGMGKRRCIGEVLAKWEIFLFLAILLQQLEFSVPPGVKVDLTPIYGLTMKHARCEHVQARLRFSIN
The experiment in a line: Inhibition of CYP1A2 in human liver microsomes. In kind it is ADME, Microsome.

A further data set deals with T3, Cytochrome P450 2C8 (Homo sapiens, UniProt P10632).
T3 sequence (P10632 whole entry): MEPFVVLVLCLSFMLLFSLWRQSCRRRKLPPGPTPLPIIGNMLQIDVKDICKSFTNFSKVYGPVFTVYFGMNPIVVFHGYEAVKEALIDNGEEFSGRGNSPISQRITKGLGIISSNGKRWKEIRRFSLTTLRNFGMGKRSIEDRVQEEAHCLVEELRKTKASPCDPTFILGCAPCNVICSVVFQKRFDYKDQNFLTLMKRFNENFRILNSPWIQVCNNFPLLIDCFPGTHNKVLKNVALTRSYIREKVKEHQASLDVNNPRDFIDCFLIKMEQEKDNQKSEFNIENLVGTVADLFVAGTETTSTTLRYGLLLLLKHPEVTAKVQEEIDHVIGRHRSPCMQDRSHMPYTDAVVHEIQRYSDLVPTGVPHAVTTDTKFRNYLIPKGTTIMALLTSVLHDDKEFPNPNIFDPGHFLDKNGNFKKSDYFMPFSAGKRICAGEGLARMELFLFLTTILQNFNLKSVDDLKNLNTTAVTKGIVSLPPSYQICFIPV
The experiment in a line: Inhibition of CYP2C8 in human liver microsomes. It counts as ADME, Microsome.

Data set [16] is described as follows: Half life in Wistar rat at 1 mg/kg, iv. In kind it is ADME, organism-based. Details: dose 1 mg/kg, route intravenous. The settings on record: in vivo, read-out: beta t1/2 (converted). The gist of the method: as §3
Data set [17] can be described thus: AUC (0 to infinity) in Wistar rat at 1 mg/kg, iv. Details: time infinity, dose 1 mg/kg, route intravenous. To be noted: plasma. It counts as ADME, organism-based. Summed up:
as §3

The test system of data set [18] is Liver microsomes. The experiment in a line: Intrinsic clearance in human liver microsomes. It counts as ADME, Microsome.
The target in the next data set is Cytochrome P450 2D6 (Homo sapiens, UniProt P10635). Put plainly: Inhibition of CYP2D6 in human liver microsomes. It counts as ADME, Microsome.
Sequence of Cytochrome P450 2D6 (P10635 whole entry): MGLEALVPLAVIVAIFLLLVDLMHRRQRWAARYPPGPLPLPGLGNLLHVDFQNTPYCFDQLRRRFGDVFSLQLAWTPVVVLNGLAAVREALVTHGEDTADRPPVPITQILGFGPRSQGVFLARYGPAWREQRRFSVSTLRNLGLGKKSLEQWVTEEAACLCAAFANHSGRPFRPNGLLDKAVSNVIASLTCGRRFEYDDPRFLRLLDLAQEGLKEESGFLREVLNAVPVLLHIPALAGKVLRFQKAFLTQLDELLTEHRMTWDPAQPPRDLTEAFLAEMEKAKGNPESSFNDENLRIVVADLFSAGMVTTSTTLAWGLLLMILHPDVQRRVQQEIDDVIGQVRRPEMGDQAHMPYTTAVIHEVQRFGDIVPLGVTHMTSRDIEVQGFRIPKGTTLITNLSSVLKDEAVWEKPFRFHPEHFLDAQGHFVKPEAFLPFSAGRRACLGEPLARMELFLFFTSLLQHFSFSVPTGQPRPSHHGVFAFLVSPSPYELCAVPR
The target of data set [19] is T1, Cannabinoid receptor 2. Put plainly: Agonist activity at human CB2 receptor expressed in CHOK1 cells assessed as reversal of forskolin-evoked cAMP accumulation. It counts as functional, cell-based, CHO-K1. The gist of the method: as §1
Another data set deals with Cytochrome P450 3A4 (Homo sapiens, UniProt P08684). The experiment in a line: Inhibition of CYP3A4 in human liver microsomes. It counts as ADME, Microsome.
Sequence of Cytochrome P450 3A4 (P08684 whole entry): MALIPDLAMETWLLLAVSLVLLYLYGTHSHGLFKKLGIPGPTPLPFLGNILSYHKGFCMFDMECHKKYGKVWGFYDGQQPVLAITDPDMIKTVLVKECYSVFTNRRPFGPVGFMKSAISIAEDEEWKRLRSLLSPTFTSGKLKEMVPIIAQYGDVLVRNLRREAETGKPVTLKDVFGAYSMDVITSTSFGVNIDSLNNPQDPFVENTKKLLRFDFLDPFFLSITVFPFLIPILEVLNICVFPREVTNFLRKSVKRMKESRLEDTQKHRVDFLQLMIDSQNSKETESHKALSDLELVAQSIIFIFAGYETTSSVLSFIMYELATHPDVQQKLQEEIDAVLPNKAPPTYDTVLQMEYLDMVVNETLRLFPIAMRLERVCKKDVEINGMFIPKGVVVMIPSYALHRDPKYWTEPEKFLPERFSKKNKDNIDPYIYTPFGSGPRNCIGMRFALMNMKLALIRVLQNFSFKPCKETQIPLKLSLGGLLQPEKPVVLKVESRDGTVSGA
Data set [20] has as its system Rattus norvegicus. Put plainly: Antihyperalgesic activity in rat assessed as reversal of hyperalgesia at 3 mg/kg, po after 1 hr. In kind it is functional. Summed up: as §2

Sequence of Cannabinoid receptor 1 (Homo sapiens, UniProt P21554) (P21554 whole entry): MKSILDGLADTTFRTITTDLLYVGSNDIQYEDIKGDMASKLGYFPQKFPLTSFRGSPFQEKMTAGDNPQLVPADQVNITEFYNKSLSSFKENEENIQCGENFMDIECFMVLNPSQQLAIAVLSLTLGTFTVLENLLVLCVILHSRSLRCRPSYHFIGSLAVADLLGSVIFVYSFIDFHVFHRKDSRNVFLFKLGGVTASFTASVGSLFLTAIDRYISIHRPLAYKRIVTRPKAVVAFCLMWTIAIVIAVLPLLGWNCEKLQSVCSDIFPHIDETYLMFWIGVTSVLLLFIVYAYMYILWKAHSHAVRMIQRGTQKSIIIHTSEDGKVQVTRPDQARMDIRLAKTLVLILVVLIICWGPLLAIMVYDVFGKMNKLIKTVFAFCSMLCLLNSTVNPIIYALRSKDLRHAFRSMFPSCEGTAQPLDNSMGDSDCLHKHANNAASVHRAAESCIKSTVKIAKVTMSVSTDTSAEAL

By IC50 is commonly meant the point on the concentration scale where inhibition reaches its midpoint. Low values mean higher potency, high ones lower potency. As for `CCCCCCOc1ccc(C(=O)c2cccc3ccccc23)c2ccccc12`, the IC50 at Cannabinoid receptor 1 [1] stood at 160 nM; on Cannabinoid receptor 2 [2], 660 nM.
As to `CCCOc1ccc(C(=O)c2cccc3ccccc23)c2ccccc12`, the IC50 is 300 nM at Cannabinoid receptor 1 [1] and 90 nM on Cannabinoid receptor 2 [2].
As a reminder, the Emax is the maximal effect, on the per cent scale that the assay sets. With `CCCCCCC(C)(C)c1ccc([C@@H]2C[C@H](O)CC[C@H]2CCCO)c(O)c1` [CP-55940], the Emax at Cannabinoid receptor 2 [3] is 100%. For the same compound, in the data set filed under Rattus norvegicus [4], the D50 came out at 0.08 mg/kg.
In the case of `CCCCCNc1ccc(C(=O)c2cccc3ccccc23)c2ccccc12`, the figures for the IC50 at Cannabinoid receptor 1 [1] and on Cannabinoid receptor 2 [2] were 25 nM and 120 nM, respectively.
On the same counts, the results for `O=C(c1cccc2ccccc12)c1ccc(OCCc2ccccc2)c2ccccc12` are 930 nM and 2000 nM.
The matching figures for `CCCCOc1ccc(C(=O)c2cccc3ccccc23)c2ccccc12`: 48 nM and 85 nM.
As for `Cc1c(C(=O)c2cccc3ccccc23)c2cccc3c2n1[C@H](CN1CCOCC1)CO3` [WIN-552122], at Cannabinoid receptor 2 [3], the Emax amounted to 96.9%. Moreover, in the data set listed under Rattus norvegicus [4], the D50 was determined as 0.52 mg/kg.
For orientation: bioavailability means dose-corrected exposure relative to a reference, in per cent. Read a high bioavailability as much systemic uptake. As a reminder, the AUC(0-inf) is the area under the concentration-time curve extrapolated to infinity. Low readings indicate less exposure, high ones more exposure. As a reminder, the clearance is the rate of elimination divided by the concentration. In general, logP refers to the decadic logarithm of the partition coefficient of the neutral form, usually between octanol and water. A lower logP goes with lower lipophilicity. As usually defined, the Tmax is the time at which the peak concentration occurs. Broadly, the Cmax is the peak of the concentration-time curve. By EC50 is commonly meant the concentration needed to bring the measured effect to its halfway point. On to `CCCCCOc1ccc(C(=O)c2cccc3ccccc23)c2ccccc12`, for which the Vd in [5] turned out to be 9.6 L/kg. Also, the bioavailability in [6] is 43%. Moreover, the AUC(0-inf) turned out to be 8.39 µM·h in [7] and 5.72 µM·h in [17]. Further, the clearance in data set [8] stood at 8 mL/min/kg. In addition, the CL in the data set with Liver microsomes [9] and in the data set on Liver microsomes [18] was < 5 µL/min in each case. Also, in data set [10], the logP was 6.85. Also, the IC50 is > 200000 nM against Cytochrome P450 2E1; 80800 nM against Cytochrome P450 2C9; 22 nM against Cannabinoid receptor 1 [14]; > 200000 nM against Cytochrome P450 2C19; > 200000 nM on Cytochrome P450 1A2; > 200000 nM against Cytochrome P450 2C8. In addition, the IC50 on Cytochrome P450 2D6 is > 200000 nM; at Cytochrome P450 3A4 it was > 200000 nM; at Cannabinoid receptor 2 [2], 98 nM. Besides, the Tmax in data set [11] was 1 h. Moreover, in the data set with Brain, the Drug uptake was found to be 0.24 µmol/kg. For the same compound, in [12], the fraction unbound was < 0.01. Besides, the Cmax in data set [13] is 1130 nM; in data set [15] it was 1600 nM. Further, in data set [16], the half-life is 64.6 h. At Cannabinoid receptor 2 [3], the Emax is 88.4%. The EC50 on Cannabinoid receptor 2 [19] is 27.9 nM. Further, in the data set with Rattus norvegicus [20], the Activity stood at 90%. For the same compound, the D50 in the data set filed under Rattus norvegicus [4] was determined as 0.17 mg/kg.

These data come from ChEMBL document CHEMBL1148711, “Naphthalen-1-yl-(4-pentyloxynaphthalen-1-yl)methanone: a potent, orally bioavailable human CB1/CB2 dual agonist with antihyperalgesic properties and restricted central nervous system penetration” (J Med Chem, 2007).
